Bioassay records from PubChem BioAssay.
KCNK3 block = human KCNK3 channel inhibition, primary screen; O14649; 340,000 compounds, 0.84% hits; B-score at 10 µM; AID 602410; CHO-KCNK3 thallium flux, FluxOR fluorescence; stronger effect = lower value;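 active means B-score under library mean minus 4 SD, starting fluorescence ratio at most library mean plus 5 SD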;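 further: more negative B-score means stronger inhibition of thallium flux through KCNK3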
hERG rescue = compounds protecting human hERG from proarrhythmic drug block. Q12809. CHO-hERG, FluxOR thallium flux, dofetilide IC70 present. activation (rescue from dofetilide block), less the hit threshold, % at 10 µM. 310,000 compounds, 0.51% hits. AID 1511;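 active means activation above the mean of controls blocked by dofetilide plus 5 SD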;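 further: thallium influx through hERG after potassium depolarization seen as dye fluorescence rise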
KCNQ1 act = potentiates or activates the human KCNQ1 potassium channel; P51787; CHO-K1 KCNQ1, thallium flux FluxOR fluorescence; stronger effect = higher value; B-score at 10 µM; 310,000 compounds, 0.35% hits; AID 2648;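 active means fluorescence ratio B-score, a plate-corrected score, at least three library SD, with initial intensity B-score within 5 SD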
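Schedule – 37 °C overnight plating, 90-min dark dye load, 20-min compound pretreatment · System – stable KCNQ1 CHO-K1 line · Probe or stimulus – thallium- and potassium-containing depolarizing buffer · Measured by – kinetic FluxOR fluorescence, 10 s baseline plus 110 s post-stimulus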
KCNQ1 block = human KCNQ1 channel inhibition. P51787. CHO-K1 KCNQ1, FluxOR thallium flux fluorescence; stronger effect = higher value. B-score at 10 µM. 310,000 compounds, 1.3% hits. AID 2642;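 active means compounds whose thallium flux B-score, printed positive for inhibition, exceeds three library SD while starting fluorescence stays within three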;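 further: channel opened by potassium depolarization with thallium stimulus after 20 min compound exposure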
KCNK9 block = inhibitors of human KCNK9 two-pore domain potassium channel; Q9NPC2; HEK293 KCNK9, FluxOR thallium flux fluorescence; stronger effect = lower value; B-score at 10 µM; 310,000 compounds, 1.2% hits; AID 488922;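 active means ratio B-score over 3 SD below the library mean, with starting fluorescence within 5 SD of its mean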;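 further: negative B-score means less thallium flux so channel inhibition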
Target sequence (Q9NPC2 whole entry, looked up, the tested form may be a part): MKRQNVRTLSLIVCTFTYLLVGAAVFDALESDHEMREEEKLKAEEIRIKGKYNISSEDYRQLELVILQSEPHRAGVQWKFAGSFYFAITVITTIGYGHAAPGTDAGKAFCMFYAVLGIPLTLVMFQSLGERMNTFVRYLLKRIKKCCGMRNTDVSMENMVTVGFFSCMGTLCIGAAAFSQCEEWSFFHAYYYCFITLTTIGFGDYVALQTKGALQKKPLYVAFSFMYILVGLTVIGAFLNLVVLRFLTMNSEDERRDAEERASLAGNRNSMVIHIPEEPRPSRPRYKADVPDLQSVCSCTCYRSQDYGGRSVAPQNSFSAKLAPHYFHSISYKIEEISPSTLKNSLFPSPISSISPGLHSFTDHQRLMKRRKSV
KCNK9 block conf = human KCNK9 inhibitor confirmation; HEK293 KCNK9 cells, FluxOR thallium flux fluorescence; inhibition, % at 10 µM; shares compounds with KCNK9 block; 4,900 compounds, 43% hits;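 active means thallium signal inhibited by more than 5 SD of the compound-free buffer control wells, on both duplicate plates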;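 further: 0% = assay buffer control wells without compound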
Kir2-1 spec = selectivity of KCNK9 modulators against mouse Kir2.1 | shares compounds with KCNK9 block | 4,900 compounds, 4% hits | Kir2.1 cells, FluxOR thallium flux fluorescence | inhibition, % at 10 µM;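 active means thallium signal drop more than 5 SD beyond the mean of the no-compound control wells, seen in both duplicate plates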;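 further: signal is fluorescence rise after thallium addition divided by baseline fluorescence; plate controls were assay buffer only for no effect and full block by chlorpromazine control for full effect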
HEK293 Tl ctr = non-induced cell nonspecific activity of KCNK9 modulators. non-induced KCNK9-HEK293, FluxOR thallium flux. AID 492997. inhibition, % at 10 µM. shares compounds with KCNK9 block. 4,900 compounds, 40% hits;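 active means thallium signal drop beyond 5 SD of the untreated control mean, on both duplicate plates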;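 further: plate controls were buffer only IC0 wells for no effect and SID17386958 at its maximal inhibitory level for full effect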
The depositor's hits bear a star; i = inactive; . = no result given. This is a sample that favours compounds with a hit; in the whole collection about 3.1% have one here.

SMILES	KCNK3 block	hERG rescue	KCNQ1 act	KCNQ1 block	KCNK9 block	KCNK9 block conf	Kir2-1 spec	HEK293 Tl ctr
CCOC(=O)C1=C(C)NC(=S)NC1c1ccc(-c2cccc(Cl)c2C)o1 (stereo not given)	i	-6.8	i	i	-8.56*	i	i	i
COc1cc(C2C3=C(CC(C)(C)CC3=O)N(C)C(=O)N2C)cc(OC)c1OC (stereo not given)	i	-12.4	i	i	i	.	.	.
O/N=C/Cc1[nH]c2ccccc2c1-c1ccccc1	i	-6.0	i	i	-9.06*	47.0%*	i	i
N#Cc1ccc(-c2cccnc2)nc1SCc1ccc(Cl)cc1Cl	i	-3.7	i	i	-13*	46.0%*	i	37.5%*
COc1ccc(CNc2nc3ccccc3n2Cc2ccc(C)cc2)cc1OC	i	-15.1	i	i	-8.48*	28.0%*	i	i
CCn1nc(C(=O)Nc2cccc(C(F)(F)F)c2)c(Cl)c1Cl	i	-7.0	i	i	-8.93*	46.0%*	i	28.0%*
CSc1ccccc1OCc1cc(C(=O)N2CCc3c(Cl)cccc3C2)no1	i	-12.4	i	i	i	i	i	i
O=C(/C=C1\NC2(CCCC2)Cc2ccccc21)C(=O)N/N=C/c1ccccc1O	i	-12.0	i	i	i	.	.	.
CCOc1ccccc1CNC(=O)c1cc2oc3ccccc3c2n1CC	i	-11.3	i	i	-9.06*	50.0%*	i	29.5%*
COc1ccc(C)cc1N(C(=O)c1cccc(F)c1)c1nc2ccccc2s1	i	.	.	.	.	.	.	.
O=C(N/N=C/c1ccc[nH]1)c1ccc(O)cc1	i	-5.3	i	i	i	.	.	.
Cc1cc(O)ccc1C1(c2ccc(O)cc2C)OC(=O)c2ccccc21	i	-1.6	i	i	-12.9*	44.5%*	i	i
CCc1ccc(/C=C2\SC(=S)N(CCCC(=O)Nc3ccc(C(=O)O)cc3)C2=O)cc1	i	-4.4	i	i	i	i	i	i
CCOC(=O)c1c(-c2ccccc2)csc1NC(=O)c1cc(S(=O)(=O)N2CCOCC2)ccc1C	i	-9.7	i	i	i	i	i	i
O=C(c1cccs1)N(Cc1ccco1)c1nc(-c2ccc(F)cc2)cs1	-14.2*	-6.0	i	6*	-14.4*	63.5%*	i	48.5%*
Cc1ccc(NC(=S)Nc2cccc3ccccc23)cc1	i	-6.0	i	i	i	.	.	.
CC1CN(c2oc(COc3ccc(Cl)cc3Cl)nc2C#N)CC(C)O1 (stereo not given)	i	-1.4	i	i	i	i	i	i
Cn1c2ccccc2c(=O)c2ccc(-c3ccc4c(c3)OCO4)cc21	i	-17.1	i	i	-8.9*	64.5%*	i	i
Cc1ccc(S(=O)(=O)NCc2ccccn2)c(C)c1C	i	-9.2	i	i	i	.	.	.
COc1ccc(NC(=O)CN2CCN(c3ccccc3Cl)CC2)cc1	i	-11.7	i	i	i	i	i	i
CCCNC(=O)c1onc(CSc2ccc(Cl)cc2)c1C(=O)NCCC(C)C	i	-8.2	i	i	i	i	i	i
CCN(C(=O)C(C)Sc1ccc(S(=O)(=O)N2CCOCC2)cn1)c1ccccc1 (stereo not given)	i	.	.	.	.	.	.	.
CCc1ccc(OCC(=O)NNC(=O)c2cc(S(=O)(=O)N(C)C)ccc2N2CCCC2)cc1	i	-9.8	i	i	i	i	i	i
O=C(N/N=C/c1cccs1)c1cc(-c2ccncc2)nc2ccccc12	i	-3.4	i	i	i	.	.	.
CC(=O)N1CCCc2cc(S(=O)(=O)N3CCCC(C(=O)N4CCN(c5cc(C)ccc5C)CC4)C3)ccc21 (stereo not given)	i	-16.4	i	i	i	i	i	i
O=C(Cc1coc2ccc3ccccc3c12)NCc1ccccc1	i	-11.4	i	i	i	.	.	.
COCCNC(=O)CC(=O)N/N=C/c1cccc(C(=O)OC)c1	i	-16.9	i	i	i	.	.	.
